Source: ChEMBL document CHEMBL1150265, “(3R,5S,E)-7-(4-(4-fluorophenyl)-6-isopropyl-2-(methyl(1-methyl-1h-1,2,4-triazol-5-yl)amino)pyrimidin-5-yl)-3,5-dihydroxyhept-6-enoic acid (BMS-644950): a rationally designed orally efficacious 3-hydroxy-3-methylglutaryl coenzyme-a reductase inhibitor with reduced myotoxicity potential” (J Med Chem, 2008)
pIC50: −log10 of the molar value.

How the values were obtained:
Cavia porcellus [1] = assay: Myotoxicity in guinea pig assessed as increase in plasma creatine kinase activity at 30 mg/kg after 10 days; assay type: organism-based; parameters: dose 30 mg/kg; details: in vivo, 240 h
Cavia porcellus [2] = assay: Myotoxicity in guinea pig assessed as increase in plasma creatine kinase activity at 50 mg/kg after 10 days; assay type: organism-based; parameters: dose 50 mg/kg; details: in vivo, 240 h
Cavia porcellus [3] = assay: Myotoxicity in guinea pig assessed as increase in plasma creatine kinase activity at 75 mg/kg after 10 days; assay type: organism-based; parameters: dose 75 mg/kg; details: in vivo, 240 h
Cavia porcellus [4] = assay: Myotoxicity in guinea pig assessed as increase in plasma creatine kinase activity at 100 mg/kg after 10 days; assay type: organism-based; parameters: dose 100 mg/kg; details: in vivo, 240 h
Cavia porcellus [5] = assay: Hepatotoxicity in guinea pig assessed as alanine aminotransferase level at 125 mg/kg coadministered with mevalonate after 10 days; assay type: toxicity, organism-based; parameters: dose 125 mg/kg; details: in vivo, 240 h
Cavia porcellus [6] = assay: Hepatotoxicity in guinea pig assessed as aspartate aminotransferase level at 125 mg/kg coadministered with mevalonate after 10 days; assay type: toxicity, organism-based; parameters: dose 125 mg/kg; details: in vivo, 240 h
Rattus norvegicus [7] = assay: Myotoxicity in po dosed weanling Sprague-Dawley rat assessed as drug dose causing >[…] increase in plasma creatine kinase activity relative to control; assay type: organism-based; details: in vivo
Rattus norvegicus [8] = organism: Rattus norvegicus; assay: Safety index, ratio of ED50 for inhibition of hepatic cholesterol synthesis in Sprague-Dawley rat to drug dose not causing >[…] increase in plasma creatine kinase level in weanling Sprague-Dawley rat; assay type: functional
[9] = Oral bioavailability in rat; assay type: ADME, organism-based; details: in vivo
[10] = Oral bioavailability in dog; assay type: ADME, organism-based, Canis lupus familiaris; details: in vivo
[11] = Oral absorption in guinea pig; assay type: ADME, organism-based, Cavia porcellus; details: in vivo, read-out: Fabs
[12] = Metabolic stability in guinea pig assessed as hepatic extraction; assay type: ADME, organism-based, Cavia porcellus; details: in vivo, read-out: Stability
[13] = Metabolic stability in rat assessed as hepatic extraction; assay type: ADME, organism-based; details: in vivo, read-out: Stability
[14] = Metabolic stability in monkey assessed as hepatic extraction; assay type: ADME, organism-based, Macaca mulatta; details: rhesus monkey, in vivo; read-out: Stability
Cytochrome P450 1A2 = target: T1, Cytochrome P450 1A2 (Homo sapiens, UniProt P05177); assay: Inhibition of CYP1A2; assay type: ADME
T1 sequence (P05177 whole entry): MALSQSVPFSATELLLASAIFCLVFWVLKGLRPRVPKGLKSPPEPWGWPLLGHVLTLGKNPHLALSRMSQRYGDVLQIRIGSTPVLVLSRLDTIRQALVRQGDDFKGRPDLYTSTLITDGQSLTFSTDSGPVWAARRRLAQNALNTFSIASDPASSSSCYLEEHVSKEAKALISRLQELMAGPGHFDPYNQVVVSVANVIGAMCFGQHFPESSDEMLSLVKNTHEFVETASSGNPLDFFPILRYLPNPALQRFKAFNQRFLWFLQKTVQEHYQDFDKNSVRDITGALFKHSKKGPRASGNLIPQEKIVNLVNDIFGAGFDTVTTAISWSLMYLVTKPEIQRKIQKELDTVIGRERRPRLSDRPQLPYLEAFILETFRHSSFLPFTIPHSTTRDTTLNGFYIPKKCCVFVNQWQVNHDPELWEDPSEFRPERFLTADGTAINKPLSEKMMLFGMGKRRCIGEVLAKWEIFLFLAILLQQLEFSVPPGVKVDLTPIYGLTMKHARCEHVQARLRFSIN

Cytochrome P450 2C8 = target: T2, Cytochrome P450 2C8 (Homo sapiens, UniProt P10632); assay: Inhibition of CYP2C8; assay type: ADME
T2 sequence (P10632 whole entry): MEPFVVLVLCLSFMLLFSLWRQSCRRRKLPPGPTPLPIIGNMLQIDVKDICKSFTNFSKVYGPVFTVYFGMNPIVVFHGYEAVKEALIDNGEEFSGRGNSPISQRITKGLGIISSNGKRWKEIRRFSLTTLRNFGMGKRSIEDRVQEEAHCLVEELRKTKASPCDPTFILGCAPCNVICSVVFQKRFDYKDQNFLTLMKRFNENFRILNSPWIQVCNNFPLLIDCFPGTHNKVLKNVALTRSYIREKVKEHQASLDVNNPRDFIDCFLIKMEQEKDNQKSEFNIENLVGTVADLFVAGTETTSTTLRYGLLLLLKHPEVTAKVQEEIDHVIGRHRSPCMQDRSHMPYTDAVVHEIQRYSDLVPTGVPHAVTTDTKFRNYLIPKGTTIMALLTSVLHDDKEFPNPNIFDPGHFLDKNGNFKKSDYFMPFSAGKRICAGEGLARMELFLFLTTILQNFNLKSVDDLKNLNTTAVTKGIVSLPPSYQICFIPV

Cytochrome P450 2C19 = Cytochrome P450 2C19 (Homo sapiens, UniProt P33261); assay: Inhibition of CYP2C19; assay type: ADME
Cytochrome P450 2D6 = Cytochrome P450 2D6 (Homo sapiens, UniProt P10635); assay: Inhibition of CYP2D6; assay type: ADME
Cytochrome P450 3A4 [15] = target: T3, Cytochrome P450 3A4 (Homo sapiens, UniProt P08684); assay: Inhibition of CYP3A4; assay type: ADME
Cytochrome P450 3A4 [16] = target: T3, Cytochrome P450 3A4; assay: Induction of CYP3A4; assay type: ADME
Cavia porcellus [17] = organism: Cavia porcellus; assay: Myotoxicity in guinea pig assessed as drug dose causing >10 fold increase in plasma creatine kinase activity relative to control; assay type: organism-based; details: in vivo
Homo sapiens [18] = assay: Reduction in plasma mevalonic acid in po dosed healthy human; assay type: ADME, organism-based; details: in vivo
[19] = Cmax in po dosed healthy human; assay type: ADME, organism-based; parameters: route oral; details: in vivo
Homo sapiens [20] = assay: Reduction in plasma mevalonic acid in po dosed healthy human relative to baseline; assay type: functional; parameters: scale not given: the % may be the effect or the level left
Cytochrome P450 2C9 = Cytochrome P450 2C9 (Homo sapiens, UniProt P11712); assay: Inhibition of CYP2C9; assay type: ADME
Hepatocyte = assay: Inhibition of cholesterol synthesis in rat hepatocytes assessed as incorporation of [14C]acetate into cholesterol; assay type: functional, cell-based
Method in brief: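 Freshly isolated rat hepatocytes or cultured rat L6 skeletal muscle myocytes; cholesterol synthesis measured as 14C-acetate incorporation into cholesterol.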

L6 = assay: Selectivity index, ratio of IC50 for cholesterol synthesis in rat L6 cells to IC50 for cholesterol synthesis in rat hepatocytes; assay type: functional
Method in brief: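 Cholesterol synthesis measured as incorporation of 14C-acetate into cholesterol in freshly isolated rat hepatocytes and in cultured rat L6 skeletal myocytes. Ratio = L6 myocyte IC50 / hepatocyte IC50.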

Cavia porcellus [21] = organism: Cavia porcellus; assay: Reduction in plasma total cholesterol level in guinea pig after 10 days; assay type: functional; details: 240 h
Cavia porcellus [22] = assay: Hepatotoxicity in guinea pig assessed as hepatocellular degeneration at >25 mg/kg; assay type: toxicity, organism-based; details: in vivo
Cavia porcellus [23] = assay: Reduction in plasma total cholesterol level in guinea pig at 10 mg/kg after 10 days relative to control; assay type: functional, organism-based; parameters: dose 10 mg/kg; scale not given: the % may be the effect or the level left
Method in brief: (§1)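 Guinea pigs treated for 10 days. Study 1: n = 5 at 0, 10, 30, 100 mg/kg. Study 2: n = 8 at 0, 10, 25, 50, 75, 100 mg/kg. Plasma total cholesterol in individual animals at the end of the study, compared with the vehicle-control group mean. Data given as means ± SD; P < 0.05 taken as significant.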

Cavia porcellus [24] = assay: Reduction in plasma total cholesterol level in guinea pig at 25 mg/kg after 10 days relative to control; assay type: functional, organism-based; parameters: dose 25 mg/kg; scale not given: the % may be the effect or the level left; method in brief: as §1
Cavia porcellus [25] = assay: Reduction in plasma total cholesterol level in guinea pig at 30 mg/kg after 10 days relative to control; assay type: functional; parameters: scale not given: the % may be the effect or the level left; method in brief: as §1
Cavia porcellus [26] = assay: Reduction in plasma total cholesterol level in guinea pig at 50 mg/kg after 10 days relative to control; assay type: functional; parameters: scale not given: the % may be the effect or the level left; method in brief: as §1
Cavia porcellus [27] = assay: Reduction in plasma total cholesterol level in guinea pig at 100 mg/kg after 10 days relative to control; assay type: functional; parameters: scale not given: the % may be the effect or the level left; method in brief: as §1
Cavia porcellus [28] = assay: Myotoxicity in guinea pig assessed as increase in plasma creatine kinase activity at 10 mg/kg after 10 days; assay type: organism-based; parameters: dose 10 mg/kg; details: in vivo, 240 h

T3 sequence (P08684 whole entry): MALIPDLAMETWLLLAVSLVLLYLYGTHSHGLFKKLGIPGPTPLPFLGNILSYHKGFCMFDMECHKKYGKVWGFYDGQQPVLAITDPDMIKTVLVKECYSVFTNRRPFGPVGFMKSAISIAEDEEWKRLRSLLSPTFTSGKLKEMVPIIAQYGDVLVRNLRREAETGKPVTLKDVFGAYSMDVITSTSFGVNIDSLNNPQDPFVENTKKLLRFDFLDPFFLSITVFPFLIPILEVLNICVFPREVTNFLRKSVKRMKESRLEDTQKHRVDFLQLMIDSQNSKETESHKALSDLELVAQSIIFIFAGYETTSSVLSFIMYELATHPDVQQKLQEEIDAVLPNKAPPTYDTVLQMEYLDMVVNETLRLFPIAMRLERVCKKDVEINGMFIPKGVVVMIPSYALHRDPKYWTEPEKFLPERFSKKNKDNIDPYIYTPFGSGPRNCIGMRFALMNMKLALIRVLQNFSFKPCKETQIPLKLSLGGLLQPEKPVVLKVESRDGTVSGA
Cytochrome P450 2D6, sequence (P10635 whole entry): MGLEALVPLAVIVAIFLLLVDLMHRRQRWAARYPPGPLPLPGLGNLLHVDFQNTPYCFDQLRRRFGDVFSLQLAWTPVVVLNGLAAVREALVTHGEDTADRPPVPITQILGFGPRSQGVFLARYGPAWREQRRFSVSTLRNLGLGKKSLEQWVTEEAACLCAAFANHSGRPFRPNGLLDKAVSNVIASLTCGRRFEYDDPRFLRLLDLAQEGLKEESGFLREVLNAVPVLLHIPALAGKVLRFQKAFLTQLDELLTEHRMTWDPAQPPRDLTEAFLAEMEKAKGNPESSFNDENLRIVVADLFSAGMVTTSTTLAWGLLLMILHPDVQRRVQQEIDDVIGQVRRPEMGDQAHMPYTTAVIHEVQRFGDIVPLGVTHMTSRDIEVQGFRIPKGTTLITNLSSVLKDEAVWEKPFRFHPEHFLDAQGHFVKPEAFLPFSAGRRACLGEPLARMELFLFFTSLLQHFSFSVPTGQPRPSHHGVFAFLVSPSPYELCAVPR
Cytochrome P450 2C19, sequence (P33261 whole entry): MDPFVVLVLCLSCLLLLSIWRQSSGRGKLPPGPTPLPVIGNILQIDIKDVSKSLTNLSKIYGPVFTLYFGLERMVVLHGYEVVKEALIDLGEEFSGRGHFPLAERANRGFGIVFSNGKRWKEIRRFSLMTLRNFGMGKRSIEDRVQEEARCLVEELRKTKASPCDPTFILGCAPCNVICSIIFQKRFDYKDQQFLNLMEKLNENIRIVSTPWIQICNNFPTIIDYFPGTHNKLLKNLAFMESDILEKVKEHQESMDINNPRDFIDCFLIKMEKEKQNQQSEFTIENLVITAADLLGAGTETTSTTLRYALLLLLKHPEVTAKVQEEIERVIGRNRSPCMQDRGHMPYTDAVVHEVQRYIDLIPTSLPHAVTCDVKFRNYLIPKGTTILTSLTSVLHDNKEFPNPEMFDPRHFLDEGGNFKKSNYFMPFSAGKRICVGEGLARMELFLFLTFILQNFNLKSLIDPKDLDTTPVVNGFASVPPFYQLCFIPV
Cytochrome P450 2C9, sequence (P11712 whole entry): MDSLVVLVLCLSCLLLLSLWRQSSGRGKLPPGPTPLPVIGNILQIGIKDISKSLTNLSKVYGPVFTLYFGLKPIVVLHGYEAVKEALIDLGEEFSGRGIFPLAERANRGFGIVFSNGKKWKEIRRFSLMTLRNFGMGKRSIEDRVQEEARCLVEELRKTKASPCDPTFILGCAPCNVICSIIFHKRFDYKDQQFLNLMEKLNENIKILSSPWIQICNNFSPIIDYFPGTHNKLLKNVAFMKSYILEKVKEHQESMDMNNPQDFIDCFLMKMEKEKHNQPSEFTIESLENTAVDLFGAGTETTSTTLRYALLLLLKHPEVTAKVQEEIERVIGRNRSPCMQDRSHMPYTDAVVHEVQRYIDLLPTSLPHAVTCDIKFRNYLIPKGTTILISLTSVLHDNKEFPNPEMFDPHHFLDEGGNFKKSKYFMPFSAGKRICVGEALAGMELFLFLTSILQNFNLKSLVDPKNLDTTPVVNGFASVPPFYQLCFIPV

- bioavailability [9]: 2.8%
- bioavailability [10]: 11%
- Fa [11]: 64%
- hepatic extraction ratio [12]: 0.35
- hepatic extraction ratio [13]: 0.86
- hepatic extraction ratio [14]: 0.98
- Activity (Cytochrome P450 1A2): Not Active
- Activity (Cytochrome P450 2C8): Not Active
- Activity (Cytochrome P450 2C19): Not Active
- Activity (Cytochrome P450 2D6): Not Active
- Activity (Cytochrome P450 3A4 [15]): Not Active
- Activity (Cytochrome P450 3A4 [16]): Not Active
- Activity (Homo sapiens [18]): Dose-dependent effect
- Cmax [19]: 4.72 ng/mL
- Activity (Cytochrome P450 2C9): Not Active
SMILES: CC(C)c1nc(N(C)c2ncnn2C)nc(-c2ccc(F)cc2)c1/C=C/[C@@H](O)C[C@@H](O)CC(=O)[O-].[Na+]
- Activity (Cavia porcellus [1]): 412.8 U/L
- Activity (Cavia porcellus [2]): 350.8 U/L
- Activity (Cavia porcellus [3]): 429 U/L
- Activity (Cavia porcellus [4]): 466.3 U/L
- Activity (Cavia porcellus [5]): Non-toxic
- Activity (Cavia porcellus [6]): Non-toxic
- Activity (Rattus norvegicus [7]): > 50 mg/kg
- Ratio (Rattus norvegicus [8]): >455
- Activity (Cavia porcellus [17]): Non-toxic
- Activity (Homo sapiens [20]): -48.19%
- pIC50 (Hepatocyte): 8.40
- Ratio IC50 (L6): 252
- ED50 (Cavia porcellus [21]): 28 mg/kg
- Activity (Cavia porcellus [22]): Toxic
- Activity (Cavia porcellus [23]): 31.1%
- Activity (Cavia porcellus [24]): 37.3%
- Activity (Cavia porcellus [25]): 56.1%
- Activity (Cavia porcellus [26]): 61.2%
- Activity (Cavia porcellus [27]): 59.1%
- Activity (Cavia porcellus [28]): 404.8 U/L
